What all share (settings): Aorta
A short description of test [1]: In vitro maximal vasorelaxation of endothelium-denuded rat aortic rings, expressed as percentage contractile tension. The format is functional. The procedure, abridged: (§1)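 Thoracic aortic rings were taken from male normotensive Wistar rats (250–350 g) and equilibrated for 60 min. Rings relaxing ≥10% to ACh 10 μM after NE 1 μM precontraction were discarded. Rings were contracted with KCl 20 mM, then 3-fold increasing concentrations were added cumulatively. Efficacy is the maximal relaxation as % of KCl tone, or the response at the 0.1 mM limit concentration. Mean ± standard error of 5–10 experiments.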

Test [2] is described as follows: In vitro maximal vasorelaxing effect evoked on endothelium-denuded rat aortic rings in the presence of 1 uM glibenclamide. The format is functional. The procedure, abridged: (§2)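 Glibenclamide 1 μM was added to endothelium-denuded male Wistar rat aortic rings before the 20 mM KCl contraction. Compound was then added cumulatively in 3-fold increasing concentrations, and relaxation was expressed relative to the KCl tone. Student t test against control, P < 0.05. Mean ± standard error, 5–10 experiments.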

Test [3] is described as follows: In vitro vasorelaxing effect evoked on endothelium-denuded rat aortic rings in the presence of 1 uM glibenclamide.
Test [4] is described as follows: In vitro maximal vasorelaxing effect evoked on endothelium-denuded rat aortic rings was expressed as percentage contractile tension in the presence of 60 mM KCl.
A short description of test [5]: In vitro vasorelaxing effect evoked on endothelium-denuded rat aortic rings in the presence of 1 uM glibenclamide. Type of test: functional, tissue-based. The procedure, abridged: as §2
Test [6] is described as follows: In vitro vasorelaxing effect evoked on endothelium-denuded rat aortic rings expressed as potency significantly different from respective control. The format is functional, tissue-based.
Test [7] in a line: In vitro vasorelaxing effect evoked on endothelium-denuded rat aortic rings expressed as percentage efficacy (%) recorded in the presence of 1 uM glibenclamide.
The species entered for test [8] is Rattus norvegicus. Description: In vitro maximal vasorelaxing effect evoked on endothelium-denuded rat aortic rings was expressed as percentage contractile tension; The compound was ineffective. The format is functional, tissue-based. The procedure, abridged:
as §1

The species entered for test [9] is Rattus norvegicus. The experiment in a line: In vitro vasorelaxing effect evoked on endothelium-denuded rat aortic rings expressed as half reduction of the contractile tone; The compound was ineffective. The format is functional, tissue-based.

With `CC1(C)CN(N2CCCC2=O)c2cc(C#N)ccc2S1`, the Emax in test [1] turned out to be 98%.

With `CC1(C)CN(C2=CCCC2=O)c2cc(Br)ccc2S1`, the Emax turned out to be 99% in test [1], 92% in [2] and 28% in [4]. Also, the IC50 in [3] was 0.525 µM.

For the molecule `CC1(C)Oc2ccc(C#N)cc2[C@@H](N2CCCC2=O)[C@@H]1O` [LEVCROMAKALIM], the maximum response (Emax) in [1] amounted to 100%.

Turning to `CC1(C)CN(C2=CCCC2=O)c2cc([N+](=O)[O-])ccc2S1`, the maximum response (Emax) stood at 98% in test [1], 90% in test [2] and 26% in test [4]. Also, the half-maximal inhibitory concentration (IC50) in test [5] was 0.417 µM.

With `CC1(C)CN(C2=CCCC2=O)c2cc(C#N)ccc2S1`, the figures for the maximal effect (Emax) in test [1], in test [2] and in test [4] were 95%, 100% and 18%, respectively. In addition, in test [5], the IC50 is 0.0692 µM.

For the molecule `CC1(C)Sc2ccc(C(F)(F)F)cc2NC1=O`, in test [6], the IC50 is 28.2 µM. For the same molecule, the Emax in [7] stood at 81%.

In the case of `CC(=O)N1CC(C)(C)Sc2ccc(Br)cc21`, the Emax in test [1] turned out to be 100%.

As to `CC1(C)CN(N2CCCC2=O)c2cc(Br)ccc2S1`, the figures for the maximum response (Emax) in test [1], in test [2] and in [4] were 100%, 99% and 30%, respectively. The IC50 in test [5] is 2.4 µM.

Consider `CC1(C)CN(C2=CCCC2=O)c2cc(C(F)(F)F)ccc2S1`, for which the maximal response (Emax) stood at 99% in test [1], 87% in test [2] and 35% in [4]. For the same molecule, the IC50 in [5] was 0.437 µM.

In turn, `CC(=O)NN1CC(C)(C)Sc2ccc(Br)cc21` registered a maximal response (Emax) in test [1] of 100%.

In the case of `CC1(C)CN(NC(=O)c2cccc(F)c2)c2cc([N+](=O)[O-])ccc2S1`, the Emax in test [1] was 91%; in test [2], 93%; in [4], 15%. In addition, the IC50 in [5] is 0.302 µM.

Take `CC1(C)CN(NC(=O)c2cccc(F)c2)c2cc(Br)ccc2S1`: the maximal response (Emax) in test [1] is 95%; in [2], 58%.

Regarding `CC(=O)NN1CC(C)(C)Sc2ccc([N+](=O)[O-])cc21`, the Emax came to 92% in [1], 95% in test [2] and 24% in test [4]. Further, the IC50 in test [5] is 0.0933 µM.

For `C=CCN1CC(C)(C)Sc2ccc(C(F)(F)F)cc21`, the Emax in test [1] amounted to 97%.

Take `CC1(C)CN(N2CCCC2=O)c2cc([N+](=O)[O-])ccc2S1`: the maximal response (Emax) in test [1] amounted to 91%.

In test [1], `CC1(C)CN(N2CCCCC2=O)c2cc(Br)ccc2S1` registered a maximal effect (Emax) of 100%.

Turning to `CC1(C)CN(N2CCCC2=O)c2cc(Br)ccc2S1(=O)=O`, in [1], the Emax came out at 100%.

In [1], `CC1(C)CN(N2CCCC2=O)c2cc(Br)ccc2[S+]1[O-]` (stereo not drawn) showed an Emax of 96%.

On to `CC(=O)N1CC(C)(C)Sc2ccc([N+](=O)[O-])cc21`, for which the NE entry in the test filed under Rattus norvegicus [8] and in the test filed under Rattus norvegicus [9] was “Ineffective” each time.

(Values after ChEMBL document CHEMBL1145991 (J Med Chem, 2003).)
